Experiment [1] addresses T1, Androgen receptor (Homo sapiens, UniProt P10275).
T1 sequence (P10275 whole entry): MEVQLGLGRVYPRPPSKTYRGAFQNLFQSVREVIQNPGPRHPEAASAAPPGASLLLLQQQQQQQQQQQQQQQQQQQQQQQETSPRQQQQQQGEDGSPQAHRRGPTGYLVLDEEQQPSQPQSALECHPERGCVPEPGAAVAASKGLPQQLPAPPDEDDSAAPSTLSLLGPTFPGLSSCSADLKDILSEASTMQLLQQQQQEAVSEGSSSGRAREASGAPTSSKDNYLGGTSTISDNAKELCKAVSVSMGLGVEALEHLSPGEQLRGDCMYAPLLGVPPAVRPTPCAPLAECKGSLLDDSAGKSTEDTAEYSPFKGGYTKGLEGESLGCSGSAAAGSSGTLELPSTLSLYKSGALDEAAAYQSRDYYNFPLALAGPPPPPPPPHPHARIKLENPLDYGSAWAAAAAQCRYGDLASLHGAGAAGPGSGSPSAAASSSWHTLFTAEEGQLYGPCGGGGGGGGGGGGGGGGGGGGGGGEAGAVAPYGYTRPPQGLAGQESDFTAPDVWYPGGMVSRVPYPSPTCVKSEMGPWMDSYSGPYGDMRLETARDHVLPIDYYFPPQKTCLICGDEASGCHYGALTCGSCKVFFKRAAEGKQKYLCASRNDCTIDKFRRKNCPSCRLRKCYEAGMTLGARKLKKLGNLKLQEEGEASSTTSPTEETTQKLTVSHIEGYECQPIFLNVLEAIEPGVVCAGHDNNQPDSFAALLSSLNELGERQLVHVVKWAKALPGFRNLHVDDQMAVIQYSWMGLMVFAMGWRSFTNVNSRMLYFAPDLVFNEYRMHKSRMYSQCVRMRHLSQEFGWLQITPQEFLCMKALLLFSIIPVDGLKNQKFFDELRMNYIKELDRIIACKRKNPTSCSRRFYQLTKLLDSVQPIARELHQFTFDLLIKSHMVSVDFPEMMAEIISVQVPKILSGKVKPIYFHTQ
In words: Inhibitory activity (IC50) against human androgen receptor expressed in CV-1 cells. Type of experiment: cell-based. In outline: (§1)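 Cotransfection assays in CV-1 cells with a luciferase reporter, read as normalized LUC expression. In antagonist mode, the reference agonists were DHT for hAR, dexamethasone for hGR and aldosterone for hMR. Antagonist efficacy was expressed as the percent of maximal inhibition of the agonist. Values are means of at least three separate experiments in triplicate, or of two experiments.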

The target of experiment [2] is T2, Glucocorticoid receptor (Homo sapiens, UniProt P04150).
T2 sequence (P04150 whole entry): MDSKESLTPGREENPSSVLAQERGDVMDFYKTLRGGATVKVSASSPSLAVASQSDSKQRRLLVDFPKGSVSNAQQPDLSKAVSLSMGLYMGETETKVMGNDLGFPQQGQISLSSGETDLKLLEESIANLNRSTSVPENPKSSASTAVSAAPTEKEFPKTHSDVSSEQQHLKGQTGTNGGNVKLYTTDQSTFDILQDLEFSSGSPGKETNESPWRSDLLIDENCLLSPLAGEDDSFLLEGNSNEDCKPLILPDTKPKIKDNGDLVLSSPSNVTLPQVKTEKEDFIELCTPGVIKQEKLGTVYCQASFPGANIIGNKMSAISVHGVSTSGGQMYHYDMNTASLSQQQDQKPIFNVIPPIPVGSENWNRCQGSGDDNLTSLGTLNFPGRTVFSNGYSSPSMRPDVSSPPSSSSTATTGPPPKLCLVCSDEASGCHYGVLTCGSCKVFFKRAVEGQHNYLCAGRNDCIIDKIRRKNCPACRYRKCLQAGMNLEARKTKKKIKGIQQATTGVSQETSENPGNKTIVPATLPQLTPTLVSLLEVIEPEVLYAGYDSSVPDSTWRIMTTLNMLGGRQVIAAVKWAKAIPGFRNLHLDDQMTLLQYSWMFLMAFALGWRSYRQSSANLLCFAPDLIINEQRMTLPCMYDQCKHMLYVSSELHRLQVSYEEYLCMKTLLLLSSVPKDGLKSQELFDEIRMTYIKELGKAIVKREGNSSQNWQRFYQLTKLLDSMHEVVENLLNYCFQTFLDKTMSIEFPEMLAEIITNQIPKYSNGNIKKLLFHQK
As to the kind of experiment: Inhibitory activity (IC50) against human glucocorticoid receptor expressed in CV-1 cells. Type of experiment: cell-based. In outline: as §1

The target in experiment [3] is T3, Progesterone receptor (Homo sapiens, UniProt P06401).
T3 sequence (P06401 whole entry): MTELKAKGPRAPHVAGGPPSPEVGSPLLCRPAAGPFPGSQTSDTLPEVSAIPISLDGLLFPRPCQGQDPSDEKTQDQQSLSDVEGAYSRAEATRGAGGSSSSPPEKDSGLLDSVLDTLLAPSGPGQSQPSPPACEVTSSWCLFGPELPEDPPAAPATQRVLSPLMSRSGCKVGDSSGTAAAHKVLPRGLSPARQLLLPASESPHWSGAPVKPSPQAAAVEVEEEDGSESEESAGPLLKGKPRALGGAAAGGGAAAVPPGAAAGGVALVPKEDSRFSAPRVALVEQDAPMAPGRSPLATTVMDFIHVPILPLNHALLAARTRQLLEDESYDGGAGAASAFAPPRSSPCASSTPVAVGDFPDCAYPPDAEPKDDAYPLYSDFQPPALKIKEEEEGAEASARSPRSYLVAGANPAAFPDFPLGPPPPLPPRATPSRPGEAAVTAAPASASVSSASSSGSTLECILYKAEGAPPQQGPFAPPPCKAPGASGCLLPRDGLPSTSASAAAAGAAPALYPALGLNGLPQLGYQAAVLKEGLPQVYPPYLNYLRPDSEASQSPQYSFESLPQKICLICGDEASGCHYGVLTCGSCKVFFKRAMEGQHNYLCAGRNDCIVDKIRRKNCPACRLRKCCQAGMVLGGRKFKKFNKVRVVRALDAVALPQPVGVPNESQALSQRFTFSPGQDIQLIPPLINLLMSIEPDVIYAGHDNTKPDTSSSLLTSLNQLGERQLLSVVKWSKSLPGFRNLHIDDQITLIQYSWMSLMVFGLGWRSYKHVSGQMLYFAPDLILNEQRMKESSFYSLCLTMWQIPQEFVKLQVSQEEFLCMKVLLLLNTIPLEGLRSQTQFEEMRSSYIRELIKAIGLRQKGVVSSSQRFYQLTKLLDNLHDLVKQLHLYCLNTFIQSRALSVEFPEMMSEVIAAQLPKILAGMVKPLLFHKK
In words: Binding affinity against human progesterone receptor.

The target in experiment [4] is T2, Glucocorticoid receptor. In words: biochemical.
Experiment [5] addresses T1, Androgen receptor.

From ChEMBL document CHEMBL1131161 (J Med Chem, 1998) come the findings set out here.

For `CC1=CC(C)(C)Nc2ccc3c(c21)/C(=C/c1cc(F)ccc1F)Oc1ccccc1-3`, the values for the IC50 in experiment [1] and in experiment [2] were 1600 nM and 371 nM, respectively. For the same compound, the Ki in experiment [3] worked out at 1.5 nM; in experiment [4], 173 nM.
Take `CC1=CC(C)(C)Nc2ccc3c(c21)/C(=C/c1ccccc1C)Oc1ccccc1-3`: the figures for the IC50 in experiment [2] and in experiment [5] were 1050 nM and 1060 nM, respectively. Further, the Ki in experiment [3] was 0.66 nM; in experiment [4], 564 nM.
In the case of `CC1=CC(C)(C)Nc2ccc3c(c21)/C(=C/c1ccc(F)c(F)c1)Oc1ccccc1-3`, the IC50 in experiment [1] worked out at 916 nM; in experiment [2], 1650 nM. Besides, the Ki in experiment [3] is 3.6 nM; in experiment [4] it was 237 nM.
